Compound activity from PubChem BioAssay.
Many of the other results were omitted from the sample, so hits are more common in it than they were.
T cruzi growth-1 – blocks T. cruzi growth in NIH3T3 culture; T. cruzi beta-gal in NIH3T3, GalScreen luminescence, 90 h; inhibition, % at 8.34 µM; actives 5.9% (n = 77,000);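 active = mean inhibition above about 93%, with at least 55% of replicates each passing it, limit read from the data, passing the limit was not always enough; inconclusive = only one of those two conditions holds; inactive = neither condition holds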
IDH1 R132H inh – inhibitors of human IDH1 R132H; IDH1 R132H reductase, diaphorase/resazurin fluorescence, 60 min; inhibition, % at 10 µM; actives 0.18% (n = 70,000); in the data active = inhibition above about 34%; inconclusive = no clear call, values can overlap the other calls; inactive = below about 11%;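 also: 0% = DMSO and 100% = no enzyme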
Target sequence (O75874 whole entry R132H): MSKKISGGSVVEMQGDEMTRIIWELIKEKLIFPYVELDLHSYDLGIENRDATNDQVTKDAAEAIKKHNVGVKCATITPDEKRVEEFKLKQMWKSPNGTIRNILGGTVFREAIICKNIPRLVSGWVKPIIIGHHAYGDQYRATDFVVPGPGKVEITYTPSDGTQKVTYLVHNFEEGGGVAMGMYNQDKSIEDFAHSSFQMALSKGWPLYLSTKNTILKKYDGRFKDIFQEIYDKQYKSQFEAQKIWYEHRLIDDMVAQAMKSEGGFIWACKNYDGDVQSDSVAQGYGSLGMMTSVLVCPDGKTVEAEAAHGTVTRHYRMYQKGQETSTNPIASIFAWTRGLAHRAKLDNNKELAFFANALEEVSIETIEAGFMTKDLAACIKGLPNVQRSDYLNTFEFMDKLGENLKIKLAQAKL
KDM4C inh – blocks human GASC-1 (KDM4C) demethylase activity; actives 0.15% (n = 96,000); GST-KDM4C 2-372, H3K9me3 peptide, LANCE TR-FRET; Q9H3R0; inhibition, % at 12.5 µM;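 active = mean replicate inhibition above about 25%, with at least 55% of replicates also reaching it, limit read from the data, passing the limit was not always enough; inconclusive = only one of those two conditions met; inactive = neither condition met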
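material = GST-tagged GASC-1 (JMJD2C) catalytic fragment, aa 2-372 | amount = enzyme final amount 10 nM | medium = HEPES buffer, pH 7.5, plus ascorbate | also added = H3K9me3 peptide substrate, Fe(II), 2-oxoglutarate | dosing = single dose | times = 30 min demethylation and 1 h detection at room temperature | detection = LANCE TR-FRET | read-out basis = Fall in 671/618 emission ratio as inhibition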
T cruzi growth-2 – inhibitors of T. cruzi proliferation; shares compounds with T cruzi growth-1; T. cruzi beta-gal in NIH3T3, GalScreen luminescence, 90 h; inhibition, % at 8.35 µM; actives 72% (n = 5,600);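 active = mean replicate inhibition above about 95% and at least 55% of replicates individually reaching it, limit read from the data; inconclusive = only one of the two criteria is met; inactive = neither criterion is met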
T cruzi growth-3 – blocks T. cruzi growth in NIH3T3 host cells; T. cruzi beta-gal in NIH3T3, GalScreen luminescence, 90 h; AID 651740; inhibition, % at 2.09 µM; shares compounds with T cruzi growth-1; actives 21% (n = 5,600);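 active = mean inhibition above about 95%, with at least 55% of replicates also reaching it, limit read from the data; inconclusive = meets just one of the two conditions; inactive = meets neither condition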;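 also: plate controls were neutral control median for no effect and positive control median for full effect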
NIH3T3 tox – cytotoxicity in mouse NIH/3T3 fibroblasts; shares compounds with T cruzi growth-1; NIH/3T3 viability, CellTiter-Glo ATP luminescence, 90 h; cytotoxicity (signal decrease), % at 8.35 µM; actives 14% (n = 5,600); AID 651742;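 active = mean signal decrease across replicates above about 35% based on untreated-well scatter, with enough replicates individually passing, limit read from the data; inconclusive = no rule stated though some were filed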;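 also: 0% = median of neutral control wells and 100% = median of positive control wells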
3T3 cytotox 2 – NIH/3T3 (mouse) viability loss; shares compounds with T cruzi growth-1; actives 56% (n = 5,600); inhibition, % at 24.9 µM; NIH/3T3 viability, CellTiter-Glo ATP luminescence, 90 h;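 active = mean loss of cell viability signal at or above a set limit, and enough replicates individually reaching it; inconclusive = meets only the mean limit or only the replicate share; inactive = meets neither condition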;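 also: 0% = median of neutral control wells and 100% = median of positive control wells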
Starred values were filed as active, the others as inactive; ? = inconclusive; · = no result given.

SMILES | T cruzi growth-1 | IDH1 R132H inh | KDM4C inh | T cruzi growth-2 | T cruzi growth-3 | NIH3T3 tox | 3T3 cytotox 2
Cc1ccc(-c2ccc([C@@H]3[C@@H](CO)N4CCCCN(C(=O)Nc5cccc(F)c5)C[C@@H]34)cc2)cc1 | 105* | · | -3 | 89 | ? | 69* | 105*
CO[C@@H]1CN(C)C(=O)c2ccc(NS(=O)(=O)c3ccc(C)cc3)cc2OC[C@@H](C)N(Cc2nccs2)C[C@@H]1C | 45 | 0 | 0 | · | · | · | ·
O=C(CSc1nnc(-c2ccc(Cl)cc2)o1)c1cccc([N+](=O)[O-])c1 | · | 1 | · | · | · | · | ·
COc1cc(OC)c(C2=NOC(C(=O)Nc3c(C)nn(Cc4ccc(F)cc4)c3C)C2)cc1Cl (stereo not given) | · | 0 | · | · | · | · | ·
CCCNC(=O)N1[C@H](CN(C)C(C)=O)[C@H](c2ccc(C3=CCCC3)cc2)[C@@H]1CO | ? | · | 3 | -4 | 0 | 2 | 3
CNC[C@@H]1Oc2cc(C#Cc3ccccn3)ccc2S(=O)(=O)N([C@H](C)CO)C[C@H]1C | 103* | 0 | -3 | 110* | 73 | -7 | -24
CC(C)C#Cc1ccc2c(c1)O[C@@H](CN(C)C(=O)c1ccncc1)[C@@H](C)CN([C@@H](C)CO)S2(=O)=O | 102* | · | -2 | 100* | ? | 23 | 45*
CN1c2ccc(-c3cccc(C#N)c3)cc2[C@H]2[C@H](CCN2S(=O)(=O)c2ccccc2)[C@@H]1CO | 94 | · | -1 | · | · | · | ·
CN(C)CC#Cc1ccc([C@@H]2[C@H](CO)N3CCCCN(C(=O)Nc4ccccc4F)C[C@@H]23)cc1 | 102* | · | 4 | ? | 93 | -8 | 39*
C[C@@H]1CN([C@@H](C)CO)C(=O)c2c(c3ccccc3n2C)-c2ccccc2CO[C@H]1CN(C)S(C)(=O)=O | 21 | · | 0 | · | · | · | ·
CC(=O)c1cccc(N(CC(=O)Nc2ccc(C)cc2)S(C)(=O)=O)c1 | · | 0 | · | · | · | · | ·
O=C(O)CCCCCC(=O)N/N=C/CCC1CCCCC1 | · | 0 | · | · | · | · | ·
Cc1ccc(S(=O)(=O)N(C)C[C@H]2Oc3cc(Br)ccc3S(=O)(=O)N([C@H](C)CO)C[C@@H]2C)cc1 | 110* | 2 | -1 | 107* | 81 | 33 | 61*
Cc1cccc(-c2ccc([C@H]3[C@@H](CO)N4CCCCN(S(=O)(=O)c5cccc(C)c5)C[C@@H]34)cc2)c1 | 73 | · | -1 | · | · | · | ·
Cc1cc(Cl)ccc1OC(C)C(=O)Nc1cccc(NC(=O)c2ccco2)c1 (stereo not given) | · | 0 | · | · | · | · | ·
O=C(CCNc1ccc(Oc2ccccc2)cc1)c1ccco1 | · | 0 | · | · | · | · | ·
O=C(C[C@@H]1C[C@@H]2c3cc(NC(=O)Nc4ccc(C(F)(F)F)cc4)ccc3O[C@@H]2[C@H](CO)O1)NCc1ccc(Cl)cc1 | 166* | 0 | 0 | 109* | 2 | -12 | -17
COc1ccc(NC(=O)N(C)C[C@H]2Oc3cc(C#CCC(C)C)ccc3S(=O)(=O)N([C@@H](C)CO)C[C@H]2C)cc1 | 100* | -1 | · | 108* | 73 | -18 | 58*
COc1ccc(C#Cc2ccc3c(c2)O[C@@H](CN(C)S(=O)(=O)c2ccccc2F)[C@H](C)CN([C@H](C)CO)S3(=O)=O)cc1 | · | 0 | -4 | · | · | · | ·
CC(C)CC#Cc1ccc2c(c1)O[C@H](CN(C)C(=O)c1cccnc1)[C@H](C)CN([C@@H](C)CO)S2(=O)=O | 61 | 11 | 5 | · | · | · | ·
O=C(C[C@@H]1C=C[C@@H](NC(=O)c2ccccc2)[C@@H](CO)O1)Nc1ccc(-c2ccccc2)cc1 | 1 | -1 | 0 | · | · | · | ·
Cc1ccccc1NC(=O)c1ccc(OCC(=O)Nc2ccccc2C(F)(F)F)cc1 | · | 0 | · | · | · | · | ·
OC[C@@H]1[C@@H](c2ccc(C#Cc3cccnc3)cc2)[C@H]2CN(Cc3ccccc3F)CCCCN12 | 104* | · | -1 | 107* | -1 | 33 | 102*
COC(=O)c1c(N)oc2c(-c3cccc(C(F)(F)F)c3)c3c(C(=O)OC)c(N)oc3cc12 | · | 2 | · | · | · | · | ·
C/C1=C/CC(=O)[C@@H](C)C[C@H]2OC(=O)C(CO)=C2CC1 | · | 0 | · | · | · | · | ·
SMILES | T cruzi growth-1 | IDH1 R132H inh | KDM4C inh | T cruzi growth-2 | T cruzi growth-3 | NIH3T3 tox | 3T3 cytotox 2
CCC(CC)C(=O)N1c2ccccc2CCc2ccccc21 | · | 1 | · | · | · | · | ·
CN1[C@H](C(=O)NCc2ccccn2)[C@@H](CO)[C@@H]2Cn3c(ccc(-c4cccc(F)c4)c3=O)[C@@H]21 | 111* | · | 5 | 52 | 5 | 17 | 13
CO[C@H]1CN(C)C(=O)c2cc(NS(=O)(=O)c3ccc(C)cc3)ccc2OC[C@@H](C)N(Cc2nccs2)C[C@H]1C | 107* | -1 | -1 | 104* | 25 | -3 | 40*
C[C@@H]1CN([C@@H](C)CO)C(=O)c2cc(C#CCC3CCCC3)cnc2O[C@H]1CN(C)Cc1ccccn1 | 110* | 0 | 8 | 105* | 47 | 2 | 104*
O=C(Cc1ccccc1[N+](=O)[O-])Nc1cc(Cl)ccc1Oc1ccccc1 | · | 0 | · | · | · | · | ·
CC(C)CC#Cc1cnc2c(c1)C(=O)N([C@@H](C)CO)C[C@@H](C)[C@H](CN(C)C(=O)C1CCCCC1)O2 | ? | -2 | 0 | ? | 32 | -10 | 81*
CC(Oc1ccc(F)cc1)C(=O)NCCN1CCOCC1 (stereo not given) | · | 0 | · | · | · | · | ·
CCn1c(SCC(=O)c2ccc(OC)cc2)nnc1-c1cc2cccc(OC)c2o1 | · | 0 | · | · | · | · | ·
C[C@@H]1CCCCO[C@@H](CN(C)Cc2ccc(Cl)c(Cl)c2)[C@@H](C)CN([C@@H](C)CO)C(=O)c2cc(NC(=O)Nc3cccc4ccccc34)ccc2O1 | 124* | 1 | 0 | 96* | 103* | -3 | -2
C/C=C/c1cnc2c(c1)C(=O)N([C@@H](C)CO)C[C@H](C)[C@H](CN(C)Cc1ccc3c(c1)OCO3)O2 | · | 0 | -3 | · | · | · | ·
COc1ccc(S(=O)(=O)N(C)C[C@@H]2Oc3cc(Br)ccc3S(=O)(=O)N([C@H](C)CO)C[C@@H]2C)cc1 | ? | · | -2 | 101* | 39 | 15 | 61*
